Test results reported in ChEMBL document CHEMBL4038349, “Synthesis and Evaluation of Asymmetric Acyclic Nucleoside Bisphosphonates as Inhibitors of Plasmodium falciparum and Human Hypoxanthine-Guanine-(Xanthine) Phosphoribosyltransferase” (J Med Chem, 2017).
pIC50, pKi: −log10 of the molar value. Calls of active or inactive are those of the source. The rule behind the calls is not given here.

What was measured:
Plasmodium falciparum [1] = experiment: Antimalarial activity against Plasmodium falciparum D6 infected in type O+ human RBC assessed as reduction in [3H]hypoxanthine incorporation preincubated for 48 hrs followed by [3H]hypoxanthine addition measured after 96 hrs; assay type: functional
Procedure, shortened: (§1)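 Ring-stage synchronized cultures (>90% early trophozoite, D-sorbitol) at 0.5% parasitemia, 2% hematocrit in hypoxanthine-free RPMI-1640-LPLF with 10% human plasma, 37°C under 5% O2/5% CO2/90% N2. Ten 2-fold serial dilutions of prodrug for 96 h. [3H]-hypoxanthine (0.2 μCi/well) added at ~48 h. IC50 from non-linear regression of incorporation versus log concentration. Mean (±SD) of at least two independent experiments.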

Plasmodium falciparum [2] = experiment: Antimalarial activity against chloroquine and pyrimethamine-resistant Plasmodium falciparum W2 infected in type O+ human RBC assessed as reduction in [3H]hypoxanthine incorporation preincubated for 48 hrs followed by [3H]hypoxanthine addition measured after 96 hrs; assay type: functional; procedure, shortened: as §1
[3] = Selectivity index, ratio of CC50 for human A549 cells to IC50 for Plasmodium falciparum D6; assay type: toxicity; conditions: read-out: Ratio CC50/IC50
Procedure, shortened: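 Ratio CC50/IC50. CC50: A549 cells, 4-day proliferation, Coulter counting. IC50: Pf D6 ring-stage cultures, 0.5% parasitemia, 2% hematocrit, hypoxanthine-free medium, ten 2-fold dilutions of phosphoramidate prodrugs for 96 h; [3H]-hypoxanthine added at ~48 h; IC50 by non-linear regression; at least two independent experiments, mean ±SD.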

[4] = Inhibition of Plasmodium falciparum HGPRT using PRib-PP as the substrate by spectrophotometric method
Procedure, shortened: (§2)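 Enzyme assays in 0.1 M Tris-HCl, 10 mM MgCl2, pH 7.4. Guanine fixed at 49 µM as non-variable substrate; PRib-PP varied 20-1400 µM at fixed inhibitor concentration; Hanes' plots. Ki from Km(app) = Km[1+[I]/Ki], assuming competitive inhibition; for Ki <2 µM, Km(app) measured at three inhibitor concentrations.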

[5] = biological target: T1, Hypoxanthine-guanine phosphoribosyltransferase (Homo sapiens, UniProt P00492); experiment: Inhibition of human HGPRT using PRib-PP as the substrate by spectrophotometric method; procedure, shortened: as §2
T1 sequence (P00492 whole entry): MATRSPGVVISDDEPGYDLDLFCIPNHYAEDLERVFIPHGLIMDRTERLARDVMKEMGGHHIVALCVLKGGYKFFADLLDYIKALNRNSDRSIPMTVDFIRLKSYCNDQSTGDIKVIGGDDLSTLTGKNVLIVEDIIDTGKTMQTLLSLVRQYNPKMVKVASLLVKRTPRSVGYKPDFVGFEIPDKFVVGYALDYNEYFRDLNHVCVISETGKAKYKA

Plasmodium falciparum [6] = experiment: Inhibition of Plasmodium falciparum HGPRT using PRib-PP as the substrate at 50 uM by spectrophotometric method
[7] = Cytotoxicity against human A549 cells after 4 days by Coulter counting method; assay type: cell-based
Procedure, shortened: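 Human lung carcinoma A549 cells seeded at 7500 cells/well, compounds added next day in serial dilutions; 4 days at 37°C, then cells trypsinized and counted. CC50 = concentration giving 50% inhibition of proliferation versus no-compound control, derived by extrapolation assuming semi-log dose-response.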

Plasmodium falciparum [8] = experiment: Inhibition of Plasmodium falciparum HGPRT using PRib-PP as the substrate at 33 uM by spectrophotometric method

pKi [5] | Compound | pKi [4] | CC50 at 96 h [7] [µM] | further results
 | CCOC(=O)[C@H](Cc1ccccc1)NP(=O)(CCOCC(Cn1cnc2c(=O)[nH]cnc21)OCCP(=O)(N[C@@H](Cc1ccccc1)C(=O)OCC)N[C@@H](Cc1ccccc1)C(=O)OCC)N[C@@H](Cc1ccccc1)C(=O)OCC (stereo not given in full) |  |  | pIC50 (Plasmodium falciparum [1]): 5.44; pIC50 (Plasmodium falciparum [2]): 5.72; selectivity ratio [3]: 25
5.34 | O=c1[nH]cnc2c1ccn2CC(COCCP(=O)(O)O)COCP(=O)(O)O (stereo not given) | 5.22 |  | 
 | O=c1[nH]cnc2c1ncn2CC(COCP(=O)(O)O)COCP(=O)(O)O | 5.30 |  | 
5.74 | O=c1[nH]cnc2c1ncn2CC(COCCP(=O)(O)O)COCP(=O)(O)O (stereo not given) | 5.52 |  | 
5.60 | O=c1[nH]cnc2c1nc(Br)n2CC(COCCP(=O)(O)O)COCP(=O)(O)O (stereo not given) |  |  | inhibition (Plasmodium falciparum [6]): inactive
7.00 | Nc1nc2c(nc(Br)n2CC(COCCP(=O)(O)O)COCP(=O)(O)O)c(=O)[nH]1 (stereo not given) | 5.70 |  | 
6.40 | Nc1nc2c(nc(Br)n2CC(COCCP(=O)(O)O)OCCP(=O)(O)O)c(=O)[nH]1 (stereo not given) | 6.05 |  | 
 | CCOC(=O)[C@H](Cc1ccccc1)NP(=O)(CCOCC(COCP(=O)(N[C@@H](Cc1ccccc1)C(=O)OCC)N[C@@H](Cc1ccccc1)C(=O)OCC)Cn1cnc2c(=O)[nH]c(N)nc21)N[C@@H](Cc1ccccc1)C(=O)OCC (stereo not given in full) |  | 212 | pIC50 (Plasmodium falciparum [1]): 5.24; pIC50 (Plasmodium falciparum [2]): 5.13; selectivity ratio [3]: 37
 | Nc1nc2c(ncn2CC(COCCP(=O)(O)O)OCCP(=O)(O)O)c(=O)[nH]1 (stereo not given) | 6.30 |  | 
 | CCOC(=O)[C@H](Cc1ccccc1)NP(=O)(CCOCC(COCP(=O)(N[C@@H](Cc1ccccc1)C(=O)OCC)N[C@@H](Cc1ccccc1)C(=O)OCC)Cn1c(Br)nc2c(=O)[nH]c(N)nc21)N[C@@H](Cc1ccccc1)C(=O)OCC (stereo not given in full) |  | 151 | pIC50 (Plasmodium falciparum [1]): 5.25; pIC50 (Plasmodium falciparum [2]): 5.08; selectivity ratio [3]: 27
 | CCOC(=O)[C@H](Cc1ccccc1)NP(=O)(CCOCC(COCP(=O)(N[C@@H](Cc1ccccc1)C(=O)OCC)N[C@@H](Cc1ccccc1)C(=O)OCC)Cn1cnc2c(=O)[nH]cnc21)N[C@@H](Cc1ccccc1)C(=O)OCC (stereo not given in full) |  | 82 | pIC50 (Plasmodium falciparum [1]): 5.85; pIC50 (Plasmodium falciparum [2]): 5.49; selectivity ratio [3]: 59
 | CCOC(=O)[C@H](Cc1ccccc1)NP(=O)(CCOCC(COCP(=O)(N[C@@H](Cc1ccccc1)C(=O)OCC)N[C@@H](Cc1ccccc1)C(=O)OCC)Cn1c(Br)nc2c(=O)[nH]cnc21)N[C@@H](Cc1ccccc1)C(=O)OCC (stereo not given in full) |  | 36 | 
 | CCOC(=O)[C@H](Cc1ccccc1)NP(=O)(CCOCC(Cn1c(Br)nc2c(=O)[nH]c(N)nc21)OCCP(=O)(N[C@@H](Cc1ccccc1)C(=O)OCC)N[C@@H](Cc1ccccc1)C(=O)OCC)N[C@@H](Cc1ccccc1)C(=O)OCC (stereo not given in full) |  | 188 | 
 | CCOC(=O)[C@H](Cc1ccccc1)NP(=O)(CCOCC(COCP(=O)(N[C@@H](Cc1ccccc1)C(=O)OCC)N[C@@H](Cc1ccccc1)C(=O)OCC)Cn1ccc2c(=O)[nH]cnc21)N[C@@H](Cc1ccccc1)C(=O)OCC (stereo not given in full) |  | 20 | 
6.15 | O=c1[nH]cnc2c1ncn2CC(COCCP(=O)(O)O)OCCP(=O)(O)O (stereo not given) |  |  | inhibition (Plasmodium falciparum [8]): inactive
 | CCOC(=O)[C@H](Cc1ccccc1)NP(=O)(CCOCC(COCP(=O)(N[C@@H](Cc1ccccc1)C(=O)OCC)N[C@@H](Cc1ccccc1)C(=O)OCC)Cn1ccc2c(=O)[nH]c(N)nc21)N[C@@H](Cc1ccccc1)C(=O)OCC (stereo not given in full) |  | 106 | pIC50 (Plasmodium falciparum [1]): 5.74; pIC50 (Plasmodium falciparum [2]): 5.19; selectivity ratio [3]: 59

Compound | pKi [5] | pKi [4] | CC50 at 96 h [7] [µM] | further results
Nc1nc2c(ccn2CC(COCCP(=O)(O)O)COCP(=O)(O)O)c(=O)[nH]1 (stereo not given) | 7.00 | 5.40 |  | 
Nc1nc2c(ncn2CC(COCCP(=O)(O)O)COCP(=O)(O)O)c(=O)[nH]1 (stereo not given) | 8.22 | 7.15 |  | 
